Test results taken from ChEMBL document CHEMBL3797160, “Discovery of novel diaryl urea derivatives bearing a triazole moiety as potential antitumor agents” (Eur J Med Chem, 2016).

Assays:
[1] = system: MDA-MB-231; test: Antiproliferative activity against human MDA-MB-231 cells after 72 hrs by MTT assay; assay type: functional, cell-based; conditions: MDA-MB-231, 72 h
Method in brief: (§1)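 MTT assay. Cells grown in MEM with 10% FBS. About 4 × 10³ cells per well were plated and left 24 h at 37 °C in 5% CO₂. Compounds were then added for a further 72 h. MTT was added to a final 5 µg/mL for 4 h at 37 °C. Formazan was dissolved in DMSO and read at 492 nm against a 630 nm reference. Each line was tested three times, and IC50 is the average of at least three determinations.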

[2] = system: HT-29; test: Antiproliferative activity against human HT-29 cells after 72 hrs by MTT assay; assay type: functional, cell-based; conditions: HT-29, 72 h; method in brief: as §1
[3] = Antiproliferative activity against human H460 cells after 72 hrs by MTT assay; assay type: functional, cell-based; conditions: NCI-H460, 72 h; method in brief: as §1
[4] = Cytotoxicity against human WI38 cells after 72 hrs by MTT assay; assay type: cell-based; conditions: WI-38, 72 h; method in brief: as §1
[5] = biological target: Proto-oncogene tyrosine-protein kinase receptor Ret (Homo sapiens) (UniProt P07949); test: Inhibition of RET (unknown origin) at 10 uM after 1 hr by mobility shift assay
Sequence of Proto-oncogene tyrosine-protein kinase receptor Ret (Homo sapiens) (P07949 whole entry): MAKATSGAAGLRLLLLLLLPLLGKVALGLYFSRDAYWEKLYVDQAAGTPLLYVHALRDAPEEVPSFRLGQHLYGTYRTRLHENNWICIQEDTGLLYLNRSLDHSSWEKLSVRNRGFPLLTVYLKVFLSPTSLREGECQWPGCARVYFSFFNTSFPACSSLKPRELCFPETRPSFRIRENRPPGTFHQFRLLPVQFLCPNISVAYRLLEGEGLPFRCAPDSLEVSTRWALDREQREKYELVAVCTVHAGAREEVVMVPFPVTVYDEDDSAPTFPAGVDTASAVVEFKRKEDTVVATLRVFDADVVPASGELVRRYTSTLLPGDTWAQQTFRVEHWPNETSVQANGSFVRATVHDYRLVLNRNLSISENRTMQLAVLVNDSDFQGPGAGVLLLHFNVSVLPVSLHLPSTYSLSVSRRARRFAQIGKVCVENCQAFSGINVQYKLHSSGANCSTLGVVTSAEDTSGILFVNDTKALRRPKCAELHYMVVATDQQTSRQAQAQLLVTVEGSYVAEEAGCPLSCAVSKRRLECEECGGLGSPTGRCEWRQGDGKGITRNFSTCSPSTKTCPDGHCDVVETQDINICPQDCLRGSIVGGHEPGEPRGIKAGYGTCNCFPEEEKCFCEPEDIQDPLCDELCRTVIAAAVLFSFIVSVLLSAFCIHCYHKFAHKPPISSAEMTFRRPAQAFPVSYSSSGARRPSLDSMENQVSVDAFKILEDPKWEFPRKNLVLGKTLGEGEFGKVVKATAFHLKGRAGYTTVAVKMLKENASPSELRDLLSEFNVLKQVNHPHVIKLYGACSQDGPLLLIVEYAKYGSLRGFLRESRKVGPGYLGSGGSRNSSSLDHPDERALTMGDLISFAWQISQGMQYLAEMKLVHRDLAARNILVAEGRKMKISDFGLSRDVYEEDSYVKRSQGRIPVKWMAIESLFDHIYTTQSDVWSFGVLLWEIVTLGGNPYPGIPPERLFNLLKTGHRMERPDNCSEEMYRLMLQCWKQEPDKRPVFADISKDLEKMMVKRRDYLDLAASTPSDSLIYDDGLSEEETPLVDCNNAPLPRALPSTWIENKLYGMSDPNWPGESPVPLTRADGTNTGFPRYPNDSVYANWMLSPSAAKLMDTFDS
Method in brief: (§2)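 Mobility shift kinase assay. Compounds were diluted in DMSO and then in kinase buffer, and tested in duplicate wells with enzyme and peptide substrate. Incubation was 1 h at 28 °C before stop buffer was added.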

[6] = biological target: Mast/stem cell growth factor receptor Kit (Homo sapiens) (UniProt P10721); test: Inhibition of c-KIT (unknown origin) at 10 uM after 1 hr by mobility shift assay; method in brief: as §2
Sequence of Mast/stem cell growth factor receptor Kit (Homo sapiens) (P10721 whole entry): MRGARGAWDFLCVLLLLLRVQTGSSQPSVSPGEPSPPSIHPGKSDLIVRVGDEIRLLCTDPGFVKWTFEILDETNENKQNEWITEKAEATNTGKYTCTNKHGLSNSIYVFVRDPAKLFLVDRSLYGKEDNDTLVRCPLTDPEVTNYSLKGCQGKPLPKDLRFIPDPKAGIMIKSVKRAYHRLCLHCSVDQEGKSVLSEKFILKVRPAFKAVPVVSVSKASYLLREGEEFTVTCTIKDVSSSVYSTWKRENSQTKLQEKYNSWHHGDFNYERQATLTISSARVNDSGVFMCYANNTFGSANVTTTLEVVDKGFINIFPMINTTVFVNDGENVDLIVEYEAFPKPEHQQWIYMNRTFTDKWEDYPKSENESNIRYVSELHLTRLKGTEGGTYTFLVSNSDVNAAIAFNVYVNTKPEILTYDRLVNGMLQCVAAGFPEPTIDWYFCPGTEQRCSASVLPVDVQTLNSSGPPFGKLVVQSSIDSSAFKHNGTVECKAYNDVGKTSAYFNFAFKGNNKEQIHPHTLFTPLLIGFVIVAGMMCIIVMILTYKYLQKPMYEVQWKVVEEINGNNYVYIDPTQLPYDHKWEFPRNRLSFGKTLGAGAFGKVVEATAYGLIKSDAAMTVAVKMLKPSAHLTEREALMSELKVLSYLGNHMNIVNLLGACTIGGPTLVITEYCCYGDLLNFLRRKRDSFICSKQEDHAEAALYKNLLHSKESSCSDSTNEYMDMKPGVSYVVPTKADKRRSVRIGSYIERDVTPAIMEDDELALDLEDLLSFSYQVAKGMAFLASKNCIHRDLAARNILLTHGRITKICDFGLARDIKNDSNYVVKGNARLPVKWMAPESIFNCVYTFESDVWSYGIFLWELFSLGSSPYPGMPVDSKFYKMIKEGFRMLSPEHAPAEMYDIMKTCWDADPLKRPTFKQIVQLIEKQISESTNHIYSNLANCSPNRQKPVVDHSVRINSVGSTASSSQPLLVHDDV

[7] = biological target: Vascular endothelial growth factor receptor 2 (Homo sapiens) (UniProt P35968); conditions: at 10 µM;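 note: kinase activity read out by mobility shift assay after 1 h of incubation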
Sequence of Vascular endothelial growth factor receptor 2 (Homo sapiens) (P35968 whole entry): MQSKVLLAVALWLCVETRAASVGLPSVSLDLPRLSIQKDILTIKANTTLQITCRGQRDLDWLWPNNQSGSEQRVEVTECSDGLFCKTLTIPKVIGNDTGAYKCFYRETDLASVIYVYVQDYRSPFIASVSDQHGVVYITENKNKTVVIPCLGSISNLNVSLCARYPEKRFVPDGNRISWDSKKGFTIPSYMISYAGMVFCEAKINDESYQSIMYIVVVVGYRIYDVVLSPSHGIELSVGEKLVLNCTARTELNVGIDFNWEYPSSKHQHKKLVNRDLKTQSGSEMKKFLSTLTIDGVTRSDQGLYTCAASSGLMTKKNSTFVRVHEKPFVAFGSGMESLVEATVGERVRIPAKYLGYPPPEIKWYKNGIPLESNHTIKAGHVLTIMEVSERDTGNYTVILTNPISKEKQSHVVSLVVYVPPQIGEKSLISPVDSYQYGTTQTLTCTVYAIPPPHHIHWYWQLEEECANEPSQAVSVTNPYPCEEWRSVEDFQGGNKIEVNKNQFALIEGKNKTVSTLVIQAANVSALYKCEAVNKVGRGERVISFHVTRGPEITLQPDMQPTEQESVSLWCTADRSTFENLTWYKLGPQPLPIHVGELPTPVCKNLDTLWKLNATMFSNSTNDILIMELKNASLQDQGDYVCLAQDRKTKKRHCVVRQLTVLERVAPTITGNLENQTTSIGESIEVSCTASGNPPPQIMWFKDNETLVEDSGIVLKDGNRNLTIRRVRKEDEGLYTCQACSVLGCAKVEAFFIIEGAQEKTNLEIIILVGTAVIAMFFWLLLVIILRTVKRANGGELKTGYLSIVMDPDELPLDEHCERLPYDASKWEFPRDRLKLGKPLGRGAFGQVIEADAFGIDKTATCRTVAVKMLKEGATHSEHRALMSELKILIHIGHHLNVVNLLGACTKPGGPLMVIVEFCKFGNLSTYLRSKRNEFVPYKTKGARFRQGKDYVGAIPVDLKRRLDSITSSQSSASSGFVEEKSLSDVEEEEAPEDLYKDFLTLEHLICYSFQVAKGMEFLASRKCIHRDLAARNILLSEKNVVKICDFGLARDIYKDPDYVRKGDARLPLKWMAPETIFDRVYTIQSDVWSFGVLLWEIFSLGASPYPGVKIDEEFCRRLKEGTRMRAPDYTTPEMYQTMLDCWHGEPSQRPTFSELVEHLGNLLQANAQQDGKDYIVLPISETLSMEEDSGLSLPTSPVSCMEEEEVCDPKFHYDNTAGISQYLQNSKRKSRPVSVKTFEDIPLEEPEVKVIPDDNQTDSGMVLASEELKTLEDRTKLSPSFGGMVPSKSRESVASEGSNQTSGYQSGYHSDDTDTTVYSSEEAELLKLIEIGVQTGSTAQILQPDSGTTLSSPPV

[8] = biological target: Receptor-type tyrosine-protein kinase FLT3 (Homo sapiens) (UniProt P36888); test: Inhibition of FLT3 (unknown origin) at 10 uM after 1 hr by mobility shift assay; method in brief: as §2
Sequence of Receptor-type tyrosine-protein kinase FLT3 (Homo sapiens) (P36888 whole entry): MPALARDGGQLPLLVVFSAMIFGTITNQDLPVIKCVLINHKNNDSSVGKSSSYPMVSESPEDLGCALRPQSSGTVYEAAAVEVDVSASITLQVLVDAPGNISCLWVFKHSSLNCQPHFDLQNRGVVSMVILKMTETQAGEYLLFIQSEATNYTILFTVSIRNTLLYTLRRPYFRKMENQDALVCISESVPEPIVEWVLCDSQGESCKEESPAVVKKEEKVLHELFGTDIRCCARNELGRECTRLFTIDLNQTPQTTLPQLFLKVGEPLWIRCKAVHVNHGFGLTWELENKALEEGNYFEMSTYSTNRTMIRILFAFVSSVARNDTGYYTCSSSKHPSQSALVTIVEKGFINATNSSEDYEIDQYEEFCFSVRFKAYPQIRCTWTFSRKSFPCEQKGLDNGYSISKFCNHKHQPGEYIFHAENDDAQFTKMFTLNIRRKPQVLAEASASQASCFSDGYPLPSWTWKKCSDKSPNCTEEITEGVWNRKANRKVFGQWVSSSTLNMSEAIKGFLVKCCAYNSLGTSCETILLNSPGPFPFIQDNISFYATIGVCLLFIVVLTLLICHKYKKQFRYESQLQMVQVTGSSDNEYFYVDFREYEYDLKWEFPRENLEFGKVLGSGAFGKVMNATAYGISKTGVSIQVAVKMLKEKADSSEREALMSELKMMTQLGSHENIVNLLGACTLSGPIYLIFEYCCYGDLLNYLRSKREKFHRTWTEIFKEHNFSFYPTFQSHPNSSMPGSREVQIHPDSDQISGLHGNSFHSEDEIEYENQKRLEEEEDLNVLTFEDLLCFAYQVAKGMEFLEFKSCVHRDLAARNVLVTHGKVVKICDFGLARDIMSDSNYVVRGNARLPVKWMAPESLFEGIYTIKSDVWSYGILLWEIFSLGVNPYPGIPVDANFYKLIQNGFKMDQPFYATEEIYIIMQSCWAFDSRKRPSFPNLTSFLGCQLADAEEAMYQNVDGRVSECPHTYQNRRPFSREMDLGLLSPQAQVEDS

[9] = system: HT-29; test: Induction of apoptosis in human HT-29 cells assessed as late apoptotic cells at 5 uM after 48 hrs by annexin V/propidium iodide staining based flow cytometric analysis (reference value: 2.49 %); assay type: functional
[10] = system: HT-29; test: Induction of apoptosis in human HT-29 cells assessed as viable cells 2 uM after 48 hrs by annexin V/propidium iodide staining based flow cytometric analysis (reference value: 92.1 %); assay type: functional
[11] = system: HT-29; test: Induction of apoptosis in human HT-29 cells assessed as early apoptotic cells at 5 uM after 48 hrs by annexin V/propidium iodide staining based flow cytometric analysis (reference value: 1.72 %); assay type: functional
[12] = system: HT-29; test: Induction of apoptosis in human HT-29 cells assessed as viable cells at 1 uM after 48 hrs by annexin V/propidium iodide staining based flow cytometric analysis (reference value: 92.1 %); assay type: functional; conditions: HT-29, 48 h, read-out: Activity
[13] = system: HT-29; test: Induction of apoptosis in human HT-29 cells assessed as early apoptotic cells at 1 uM after 48 hrs by annexin V/propidium iodide staining based flow cytometric analysis (reference value: 1.72 %); assay type: functional
[14] = system: HT-29; test: Induction of apoptosis in human HT-29 cells assessed as necrotic cells at 5 uM after 48 hrs by annexin V/propidium iodide staining based flow cytometric analysis (reference value: 3.66 %); assay type: functional
[15] = system: HT-29; test: Induction of apoptosis in human HT-29 cells assessed as late apoptotic cells at 2 uM after 48 hrs by annexin V/propidium iodide staining based flow cytometric analysis (reference value: 2.49 %); assay type: functional
[16] = system: HT-29; test: Induction of apoptosis in human HT-29 cells after 48 hrs by annexin V/propidium iodide staining based flow cytometric analysis; assay type: functional, cell-based
[17] = system: HT-29; test: Induction of apoptosis in human HT-29 cells assessed as late apoptotic cells at 1 uM after 48 hrs by annexin V/propidium iodide staining based flow cytometric analysis (reference value: 2.49 %); assay type: functional
[18] = system: HT-29; test: Induction of apoptosis in human HT-29 cells assessed as early apoptotic cells at 2 uM after 48 hrs by annexin V/propidium iodide staining based flow cytometric analysis (reference value: 1.72 %); assay type: functional
[19] = system: HT-29; test: Induction of apoptosis in human HT-29 cells assessed as necrotic cells at 1 uM after 48 hrs by annexin V/propidium iodide staining based flow cytometric analysis (reference value: 3.66 %); assay type: functional
[20] = system: HT-29; test: Induction of apoptosis in human HT-29 cells assessed as necrotic cells at 2 uM after 48 hrs by annexin V/propidium iodide staining based flow cytometric analysis (reference value: 3.66 %); assay type: functional
[21] = system: HT-29; test: Induction of apoptosis in human HT-29 cells assessed as viable cells 5 uM after 48 hrs by annexin V/propidium iodide staining based flow cytometric analysis (reference value: 92.1 %); assay type: functional

With `Cn1cnnc1-c1cc(Oc2ccc(NC(=O)Nc3ccc(Cl)c(C(F)(F)F)c3)cc2F)ccn1` the IC50 [1] was 5.32 µM, the IC50 [2] was 2.57 µM and the IC50 [3] was 2.31 µM. For the same compound, the IC50 [4] was 9.85 µM.

Compound `CN(C)CCCn1cnnc1-c1cc(Oc2ccc(NC(=O)Nc3ccc(F)c(Cl)c3)cc2F)ccn1` has an IC50 [1] of 14.2 µM, an IC50 [2] of 0.89 µM and an IC50 [3] of 1.27 µM. The inhibition [5] was 45.5%, the IC50 [4] was 5.37 µM and the inhibition [6] was 71%. For the same compound, the inhibition [7] was 35% and the inhibition [8] was 72.1%.

For `CCN(CC)CCn1cnnc1-c1cc(Oc2ccc(NC(=O)Nc3ccc(F)c(Cl)c3)cc2F)ccn1`, the IC50 [1] was 34 µM, the IC50 [2] was 0.5 µM and the IC50 [3] was 7.39 µM. The inhibition [5] was 1.9%, the IC50 [4] was 28.7 µM and the inhibition [6] was 40.4%. For the same compound, the inhibition [7] was 2.7% and the inhibition [8] was 59.6%.

`CN(C)CCCn1cnnc1-c1cc(Oc2ccc(NC(=O)Nc3ccc(Cl)cc3Cl)cc2F)ccn1` gave an IC50 [1] of 7.49 µM, an IC50 [2] of 0.68 µM and an IC50 [3] of 3.68 µM. For the same compound, the IC50 [4] was 3.26 µM and the inhibition [7] was 11.3%.

With `CCN(CC)CCn1cnnc1-c1cc(Oc2ccc(NC(=O)Nc3ccc(F)c(F)c3)cc2F)ccn1` the IC50 [1] was 41.3 µM, the IC50 [2] was 1.24 µM and the IC50 [3] was 14.8 µM. The inhibition [5] was 7.1%, the IC50 [4] was > 50 µM and the inhibition [6] was 27.7%. It also gave an inhibition [7] of 0% and an inhibition [8] of 39%.

With `CN(C)CCCn1cnnc1-c1cc(Oc2ccc(NC(=O)Nc3cccc(C(F)(F)F)c3)cc2F)ccn1` the IC50 [1] was 13.3 µM, the IC50 [2] was 0.98 µM and the IC50 [3] was 1.79 µM. For the same compound, the inhibition [5] was 85.6%, the IC50 [4] was 11.6 µM and the inhibition [6] was 69.9%. For the same compound, the inhibition [7] was 62.8% and the inhibition [8] was 69.2%.

For `O=C(Nc1ccc(Oc2ccnc(-c3nncn3CCCN3CCOCC3)c2)c(F)c1)Nc1ccc(F)c(Cl)c1`, the IC50 [1] was > 50 µM, the IC50 [2] was 16.2 µM and the IC50 [3] was 16.2 µM.

`CN(C)CCCn1cnnc1-c1cc(Oc2ccc(NC(=O)Nc3ccccc3C(F)(F)F)cc2F)ccn1` gave an IC50 [1] of 40.5 µM, an IC50 [2] of 3.13 µM and an IC50 [3] of 10.9 µM. It also gave an IC50 [4] of 28.6 µM and an inhibition [7] of 1.7%.

For `CN(C)CCn1cnnc1-c1cc(Oc2ccc(NC(=O)Nc3ccc(F)c(F)c3)cc2F)ccn1`, the IC50 [1] was > 50 µM, the IC50 [2] was 3.62 µM and the IC50 [3] was 9.05 µM. For the same compound, the inhibition [5] was 17.6%, the IC50 [4] was > 50 µM and the inhibition [6] was 3.9%. The inhibition [8] was 13.5%.

Compound `CCN(CC)CCn1cnnc1-c1cc(Oc2ccc(NC(=O)Nc3ccc(Cl)c(C(F)(F)F)c3)cc2F)ccn1` has an Activity [9] of 37.5%, an Activity [10] of 66.4% and an Activity [11] of 10.6%. For the same compound, the viability at 1 µM [12] was 80.3%, the IC50 [1] was 1.54 µM and the Activity [13] was 3.92%. The IC50 [2] was 0.9 µM, the IC50 [3] was 0.85 µM and the inhibition [5] was 84.4%. The IC50 [4] was 6.73 µM, the inhibition [6] was 79.9% and the Activity [14] was 8.59%. The Activity [15] was 13.2%, the Activity [16] was “Dose-dependent effect” and the Activity [17] was 8.34%. It also gave an Activity [18] of 14.4%, an inhibition [7] of 10% and an Activity [19] of 7.44%. It also gave an inhibition [8] of 84.9%, an Activity [20] of 6.03% and an Activity [21] of 43.3%.

In the case of `Cn1ncnc1-c1cc(Oc2ccc(NC(=O)Nc3cccc(C(F)(F)F)c3)cc2F)ccn1`, the IC50 [1] is reported as 9.68 µM, the IC50 [2] is reported as > 50 µM and the IC50 [3] is reported as 11.6 µM. For the same compound, the IC50 [4] was 22.4 µM.

With `Cn1cnnc1-c1cc(Oc2ccc(NC(=O)Nc3cccc(C(F)(F)F)c3)cc2F)ccn1` the IC50 [1] was 6.47 µM, the IC50 [2] was 3.02 µM and the IC50 [3] was 1.27 µM. The IC50 [4] was 12.6 µM.

`CCN(CC)CCn1cnnc1-c1cc(Oc2ccc(NC(=O)Nc3cccc(C(F)(F)F)c3)cc2F)ccn1` showed an IC50 [1] of 0.72 µM, an IC50 [2] of 0.63 µM and an IC50 [3] of 9.87 µM. It also gave an inhibition [5] of 72.1%, an IC50 [4] of 6.92 µM and an inhibition [6] of 66.5%. The inhibition [7] was 11.5% and the inhibition [8] was 61%.

In the case of `CN(C)CCn1cnnc1-c1cc(Oc2ccc(NC(=O)Nc3ccc(F)c(Cl)c3)cc2F)ccn1`, the IC50 [1] is reported as 8.32 µM, the IC50 [2] is reported as 0.72 µM and the IC50 [3] is reported as 1.58 µM. For the same compound, the inhibition [5] was 63.3%, the IC50 [4] was 7.58 µM and the inhibition [6] was 74%. It also gave an inhibition [7] of 26.9% and an inhibition [8] of 52.2%.
